Measurements taken from ChEMBL document CHEMBL4020832, “Development of (6 R)-2-Nitro-6-[4-(trifluoromethoxy)phenoxy]-6,7-dihydro-5 H-imidazo[2,1- b][1,3]oxazine (DNDI-8219): A New Lead for Visceral Leishmaniasis” (J Med Chem, 2018).

What was measured:
Liver [1] = experiment: Metabolic stability in CD-1 mouse liver microsomes assessed as parent compound remaining at 1 uM after 1 hr; assay type: ADME, microsome
Liver [2] = experiment: Metabolic stability in human liver microsomes assessed as parent compound remaining at 0.5 uM after 0.5 hr; assay type: ADME, microsome
[3] = Metabolic stability in hamster liver microsomes assessed as parent compound remaining at 0.5 uM after 0.5 hr; assay type: ADME, microsome; conditions: read-out: Stability
Liver [4] = experiment: Metabolic stability in CD-1 mouse liver microsomes assessed as parent compound remaining at 0.5 uM after 0.5 hr; assay type: ADME, microsome
[5] = Metabolic stability in hamster liver microsomes assessed as parent compound remaining at 1 uM after 1 hr; assay type: ADME, microsome; conditions: read-out: Stability
Liver [6] = experiment: Metabolic stability in human liver microsomes assessed as parent compound remaining at 1 uM after 1 hr; assay type: ADME, microsome
[7] = Half life in golden Syrian hamster at 40 mg/kg, po by LC-MS/MS analysis; assay type: ADME, organism-based, Mesocricetus auratus; conditions: in vivo
[8] = Half life in golden Syrian hamster at 2 mg/kg, iv by LC-MS/MS analysis; assay type: ADME, organism-based, Mesocricetus auratus; conditions: in vivo
Summary of the method: (§1)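 Fasted female golden Syrian hamsters. IV dose was 2 mg/kg as a solution in 20% NMP and 40% PEG-400 in citrate buffer (pH 3). Oral dosing at 40–50 mg/kg used PEG-400 as vehicle. Plasma was quantified by LC–MS/MS. AUClast was taken to the last time point (24 or 48 h).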

[9] = Cmax in golden Syrian hamster at 40 mg/kg, po by LC-MS/MS analysis; assay type: ADME, organism-based, Mesocricetus auratus; set-up: dose 40 mg/kg, route oral; conditions: in vivo; summary of the method: as §1
[10] = Tmax in golden Syrian hamster at 40 mg/kg, po by LC-MS/MS analysis; assay type: ADME, organism-based, Mesocricetus auratus; conditions: in vivo
[11] = Volume of distribution at steady state in golden Syrian hamster at 2 mg/kg, iv by LC-MS/MS analysis; assay type: ADME, organism-based, Mesocricetus auratus; conditions: in vivo, read-out: Vdss
Summary of the method: (§2)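 Fasted female golden Syrian hamsters given 2 mg/kg iv as a solution in 20% NMP and 40% PEG-400 in citrate buffer pH 3. Plasma concentrations determined by LC–MS/MS to derive PK parameters.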

[12] = Clearance in golden Syrian hamster at 2 mg/kg, iv by LC-MS/MS analysis; assay type: ADME, organism-based, Mesocricetus auratus; conditions: in vivo
[13] = AUClast in golden Syrian hamster at 2 mg/kg, iv after 24 to 48 hrs by LC-MS/MS analysis; assay type: ADME, organism-based, Mesocricetus auratus; conditions: in vivo; summary of the method: as §1
[14] = AUClast in golden Syrian hamster at 40 mg/kg, po after 24 to 48 hrs by LC-MS/MS analysis; assay type: ADME, organism-based, Mesocricetus auratus; conditions: in vivo; summary of the method: as §1
[15] = Initial concentration in golden Syrian hamster at 2 mg/kg, iv by LC-MS/MS analysis; assay type: ADME, organism-based, Mesocricetus auratus; conditions: in vivo; summary of the method: as §2
Syrian golden hamster = experiment: Oral bioavailability in golden Syrian hamster at 40 mg/kg by LC-MS/MS analysis; assay type: ADME, organism-based, Mesocricetus auratus; conditions: in vivo
[16] = AUClast in Swiss albino mouse at 25 mg/kg, po after 24 to 48 hrs by LC-MS/MS analysis; assay type: ADME, organism-based; conditions: in vivo
[17] = Volume of distribution at steady state in Swiss albino mouse at 1 mg/kg, iv by LC-MS/MS analysis; assay type: ADME, organism-based; conditions: in vivo, read-out: Vdss
Summary of the method: (§3)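 Male Swiss albino mice given 1 mg/kg iv in 20% NMP/40% PEG-400 in 100 mM citrate buffer pH 3. Plasma sampled at 0.083, 0.25, 0.5, 1, 2, 4, 6, 8, 10, 24 and 48 h. Levels measured by LC–MS/MS; noncompartmental PK parameters.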

[18] = Cmax in Swiss albino mouse at 25 mg/kg, po by LC-MS/MS analysis; assay type: ADME, organism-based; set-up: dose 25 mg/kg, route oral; conditions: in vivo
[19] = Clearance in Swiss albino mouse at 1 mg/kg, iv by LC-MS/MS analysis; assay type: ADME, organism-based; conditions: in vivo
[20] = Initial concentration in Swiss albino mouse at 1 mg/kg, iv by LC-MS/MS analysis; assay type: ADME, organism-based; conditions: in vivo; summary of the method: as §3
[21] = Tmax in Swiss albino mouse at 25 mg/kg, po by LC-MS/MS analysis; assay type: ADME, organism-based; conditions: in vivo
Summary of the method: (§4)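 Male Swiss albino mice dosed orally at 25 mg/kg as a suspension in 0.5% CMC/0.08% Tween 80 in water. Plasma sampled 0.25–48 h, analysed by LC–MS/MS. F from dose-normalized AUClast against a 1 mg/kg iv dose.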

Mus musculus [22] = experiment: Oral bioavailability in Swiss albino mouse at 25 mg/kg by LC-MS/MS analysis; assay type: ADME, organism-based; conditions: in vivo; summary of the method: as §4
Mus musculus [23] = experiment: Half life in Swiss albino mouse at 1 mg/kg, iv by LC-MS/MS analysis; assay type: ADME, organism-based; conditions: in vivo
[24] = AUClast in Swiss albino mouse at 1 mg/kg, iv after 24 to 48 hrs by LC-MS/MS analysis; assay type: ADME, organism-based; conditions: in vivo

Row | Stability (Liver [1]) | Stability (Liver [2]) | remaining at 0.5 h, 0.5 µM [3] | Stability (Liver [4]) | remaining at 1 h, 1 µM [5] | Stability (Liver [6]) | SMILES | further results
1 | 66% | 85% | 37% | 77% | 10% | 58% | O=[N+]([O-])c1cn2c(n1)OC[C@H](OCc1ccc(-c3ccc(F)cc3)cn1)C2 | 
2 | 56% |  |  |  | 7.9% | 58% | O=[N+]([O-])c1cn2c(n1)OC[C@H](OCc1ccc(-c3ccc(OC(F)F)cc3)nc1)C2 | 
3 |  | 73% | 75% | 100% |  |  | O=[N+]([O-])c1cn2c(n1)OC[C@@H](OCc1ccc(-c3ccc(OC(F)(F)F)cc3Cl)cn1)C2 | 
4 |  | 92% | 59% | 88% |  |  | O=[N+]([O-])c1cn2c(n1)OC[C@@H](OCc1ccc(-c3ccc(OC(F)F)cc3)cn1)C2 | 
5 |  | 88% | 69% | 84% |  |  | O=[N+]([O-])c1cn2c(n1)OC[C@@H](OCc1ccc(-c3ccc(OC(F)(F)F)cc3F)cn1)C2 | 
6 | 59% |  |  |  |  | 73% | O=[N+]([O-])c1cn2c(n1)OC[C@H](Oc1ccc(-c3ccc(F)cc3)nc1)C2 | 
7 | 41% |  |  |  | 9.2% | 37% | O=[N+]([O-])c1cn2c(n1)OC[C@H](OCc1ccc(-c3ccc(OC(F)(F)F)cc3F)nc1)C2 | half-life [7]: 5.8 h; half-life [8]: 5.3 h; Cmax [9]: 4700 ng/mL; Tmax [10]: 3.3 h; Vd [11]: 3.2 L/kg; clearance [12]: 8.8 mL/min/kg; AUC(0-t) [13]: 3690 ng·h/mL; AUC(0-t) [14]: 46500 ng·h/mL
8 | 0.2% |  |  |  |  | 8% | O=[N+]([O-])c1cn2c(n1)OC[C@H](OCc1ncccc1-c1ccc(OC(F)(F)F)cc1)C2 | 
9 | 57% |  |  |  | 5.2% | 59% | O=[N+]([O-])c1cn2c(n1)OC[C@H](OCc1ccc(-c3ccc(F)cc3F)cn1)C2 | half-life [7]: 0.83 h; half-life [8]: 0.83 h; Cmax [9]: 1900 ng/mL; C0 [15]: 930 ng/mL; Tmax [10]: 0.75 h; Vd [11]: 4 L/kg; clearance [12]: 63 mL/min/kg; AUC(0-t) [13]: 480 ng·h/mL; AUC(0-t) [14]: 3950 ng·h/mL; F (Syrian golden hamster): 37%
10 |  | 78% | 70% | 88% |  |  | O=[N+]([O-])c1cn2c(n1)OCC(COc1ccc(OC(F)(F)F)cc1)C2 (stereo not given) | AUC(0-t) [16]: 15700 ng·h/mL; Vd [17]: 2.5 L/kg; Cmax [18]: 1500 ng/mL; clearance [19]: 13 mL/min/kg; C0 [20]: 340 ng/mL; Tmax [21]: 1 h; F (Mus musculus [22]): 50%; t1/2 (Mus musculus [23]): 2 h; AUC(0-t) [24]: 1250 ng·h/mL
11 | 67% |  |  |  |  | 87% | O=[N+]([O-])c1cn2c(n1)OC[C@@H](OCc1ccn(-c3ccc(OC(F)(F)F)cc3)n1)C2 | 
12 |  | 78% | 43% | 75% |  |  | O=[N+]([O-])c1cn2c(n1)OC[C@@H](OCc1csc(-c3ccc(OC(F)(F)F)cc3)n1)C2 | 
13 |  | 74% | 64% | 43% |  |  | O=C(Nc1ccccc1OC(F)(F)F)N[C@@H]1COc2nc([N+](=O)[O-])cn2C1 | 
14 | 61% |  |  |  | 7.5% |  | O=[N+]([O-])c1cn2c(n1)OC[C@H](NCc1ccc(OC(F)(F)F)cc1)C2 | 

Row | SMILES | Stability (Liver [1]) | Stability (Liver [2]) | remaining at 0.5 h, 0.5 µM [3] | Stability (Liver [4]) | remaining at 1 h, 1 µM [5] | Stability (Liver [6]) | further results
15 | O=[N+]([O-])c1cn2c(n1)OC[C@H](OCc1ccc(OC(F)(F)F)cc1)C2 | 86% |  | 31% |  |  |  | 
